# Experiments:
# Nucleic Acid = assay: Ratio of drug level in brain to plasma in ICR mouse at 10 mg/kg, po after 2 hrs by HPLC/MS/MS analysis; type: ADME, organism-based; design: dose 10 mg/kg, route oral
# [1] = Apparent half life in ICR mouse at 5 mg/kg, iv; type: ADME, organism-based; design: dose 5 mg/kg, route intravenous; details: in vivo, read-out: t1/2(app) (converted)
# [2] = molecular target: T1, Prostaglandin G/H synthase 1 (Ovis aries, UniProt P05979); assay: Inhibition of ovine COX1 by EIA
# T1 sequence (P05979 whole entry): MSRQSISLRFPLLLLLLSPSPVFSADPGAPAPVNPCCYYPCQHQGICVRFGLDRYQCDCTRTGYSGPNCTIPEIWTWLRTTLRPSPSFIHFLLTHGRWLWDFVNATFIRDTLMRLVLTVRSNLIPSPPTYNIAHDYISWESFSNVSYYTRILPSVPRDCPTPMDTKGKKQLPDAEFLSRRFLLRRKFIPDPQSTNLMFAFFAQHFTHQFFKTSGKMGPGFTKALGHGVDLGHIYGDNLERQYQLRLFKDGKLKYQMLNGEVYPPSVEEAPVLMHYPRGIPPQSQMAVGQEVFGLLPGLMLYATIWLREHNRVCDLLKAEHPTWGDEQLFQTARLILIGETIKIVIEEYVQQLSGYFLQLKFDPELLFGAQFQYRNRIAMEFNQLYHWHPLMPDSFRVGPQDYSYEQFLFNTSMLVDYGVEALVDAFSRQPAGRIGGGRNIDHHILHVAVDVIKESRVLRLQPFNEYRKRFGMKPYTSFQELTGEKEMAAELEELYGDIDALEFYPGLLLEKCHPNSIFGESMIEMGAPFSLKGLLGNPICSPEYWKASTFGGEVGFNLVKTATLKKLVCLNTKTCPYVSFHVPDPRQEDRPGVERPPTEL
# Rattus norvegicus = assay: Gastrointestinal toxicity in Wistar rat assessed as ulcerogenic effect at 108.8 mg/kg, po measured after 17 hrs post treatment (Rvb =0.50 +/- 0.41); type: organism-based; design: dose 108.8 mg/kg, route oral; details: in vivo
# Procedure, shortened: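 Wistar rats, 150–200 g, eight per group, fasted at least 8 h with water ad libitum. Drug is given orally as a 0.5% CMC suspension at 10 ml/kg; controls get 0.5% CMC. Food is returned after 30 min. At 17 h rats are killed with CO₂ and stomachs removed. Damage score is the summed lesion lengths in mm per rat; mean ± SEM.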
smiles,measurement,setting,value
CC(C)Cc1ccc([C@H](CF)C(=O)O)cc1,BPR,Nucleic Acid,0.03 mL/g
same,half-life,[1],52.8 min
same,IC50,[2],500 nM
same,Activity,Rattus norvegicus,Toxic

# From ChEMBL document CHEMBL1944509, “Methyl-monofluorination of ibuprofen selectively increases its inhibitory activity toward cyclooxygenase-1 leading to enhanced analgesic activity and reduced gastric damage in vivo” (Bioorg Med Chem Lett, 2011)
